Paper PMC5480654 (Cancer Growth and Metastasis, 2017)

What was measured:
[1] = Biodistribution of I125-labeled peptides; format: in vivo, mouse
[2] = tested on: breast cancer cells; test: Cell proliferation in vitro; format: cell-based
[3] = Tolerability in treated NSG mice; format: in vivo, mouse
[4] = tested on: WASF3; details: in vitro; cited from earlier work
[5] = tested on: MDA-MB-231 cells; format: in vivo, mouse; details: 15 mg/kg ip every other day
How it was run: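 Six-week-old female NSG mice, in groups of 4, received 2 × 10^6 cells (grown in RPMI with 5% FBS) into the fourth mammary fat pad. Tumors grew for 2 weeks before stapled peptide treatment began, given intraperitoneally every other day for 5 weeks, […]. Mice were then euthanized and the dissected tumors were weighed individually.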

[6] = Blood clearance of I125-labeled peptides; format: in vivo, mouse; details: calculated by the authors, stated in Discussion
How it was run: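 Peptides were iodinated with I125 on iodination beads (1 bead per 50 µg peptide): I125 was preincubated with the beads for 5 min, then peptide in PBS was added for 15 to 20 min. Free label was removed on 1K-cutoff filters, and labeling efficiency was checked by TLC (85% methanol). Dosing was i.v. via the tail vein, with blood drawn from the opposite vein at 5, 30, 60 min, 3 h and 24 h (3 animals). Blood was weighed, gamma-counted and expressed as activity/g to derive half-life.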

[7] = tested on: MDA-MB-231 cells; test: Ki67 and CD31 staining of primary tumors; format: in vivo, mouse

In the case of “FAM-PEG3-LEK*TNS* LAKIIRQL (sidechain bridge or staple) [WAHM1]”, the “tumor uptake, WAHM1 compared with WANT3-v1” value ([1]; I125-labeled Tyr-N-term versions, SPECT) is reported as “significantly greater than for the WANT3-v1 peptide”, the “radioactivity per gram of tissue (gamma counting)” value ([1]; I125-labeled peptide, organs and tumor isolated after 72 h) is reported as “significant uptake in tumors after 72 hours” and the “effect on cell proliferation” value [2] is reported as “does not affect cell proliferation”. The “overall body weight at conclusion of treatment” value ([3]; 15 mg/kg ip every other day, 5 weeks) was “reduced”, the “morbidity at the higher dose” value ([3]; 30 mg/kg ip every other day, after 2 weeks, dose discontinued) was “significant morbidity and weight loss” and the “phosphoactivation of WASF3” value [4] was “suppresses phosphoactivation of WASF3”. The “weight of the tumors at conclusion of treatment” value ([5]; 5 weeks, vs control tumors) was “significant reduction”, the “number of surface tumor nodules on the lungs” value ([5]; 5 weeks, vs vehicle control) was “significant reduction in the number of surface tumor nodules” and the “dissemination of tumor cells (bioluminescence imaging)” value ([5]; after 5 weeks, vs DMSO vehicle) was “significant reduction in the observed extent of dissemination of tumor cells”. For the same substance, the “retention time in the blood system” value [6] was ~ 30 minutes, the “Ki67 staining of primary tumors (proliferation potential)” value ([7]; WAHM1-treated vs control mice, printed as 25% vs 22%, no significant difference) was 25% and the “number and size of microvessels in the primary tumors (anti-CD31)” value ([7]; after 5 weeks, vs vehicle alone) was “significant reduction after 5 weeks in the number and size of microvessels”.
